From ChEMBL document CHEMBL4396883, “Discovery of CDK5 Inhibitors through Structure-Guided Approach” (ACS Med Chem Lett, 2019)
Activity calls are given as the source filed them. The rule behind the calls is not given here.

Target: CDK9/cyclin T1 (Homo sapiens, UniProt P50750)
Experiment: Inhibition of human recombinant full length N-terminal GST His6 fused CDK9 (M1 to F372 residues/ N-terminal His6 tagged Cyclin T1 (M1 to K726 residues) expressed in sf9 cells using RBER-IRStide as substrate incubated for 90 mins in presence of ATP by ADP-Glo kinase assay
Settings: not given

CDK9/cyclin T1, sequence (O60563 whole entry, the tested form may be a part): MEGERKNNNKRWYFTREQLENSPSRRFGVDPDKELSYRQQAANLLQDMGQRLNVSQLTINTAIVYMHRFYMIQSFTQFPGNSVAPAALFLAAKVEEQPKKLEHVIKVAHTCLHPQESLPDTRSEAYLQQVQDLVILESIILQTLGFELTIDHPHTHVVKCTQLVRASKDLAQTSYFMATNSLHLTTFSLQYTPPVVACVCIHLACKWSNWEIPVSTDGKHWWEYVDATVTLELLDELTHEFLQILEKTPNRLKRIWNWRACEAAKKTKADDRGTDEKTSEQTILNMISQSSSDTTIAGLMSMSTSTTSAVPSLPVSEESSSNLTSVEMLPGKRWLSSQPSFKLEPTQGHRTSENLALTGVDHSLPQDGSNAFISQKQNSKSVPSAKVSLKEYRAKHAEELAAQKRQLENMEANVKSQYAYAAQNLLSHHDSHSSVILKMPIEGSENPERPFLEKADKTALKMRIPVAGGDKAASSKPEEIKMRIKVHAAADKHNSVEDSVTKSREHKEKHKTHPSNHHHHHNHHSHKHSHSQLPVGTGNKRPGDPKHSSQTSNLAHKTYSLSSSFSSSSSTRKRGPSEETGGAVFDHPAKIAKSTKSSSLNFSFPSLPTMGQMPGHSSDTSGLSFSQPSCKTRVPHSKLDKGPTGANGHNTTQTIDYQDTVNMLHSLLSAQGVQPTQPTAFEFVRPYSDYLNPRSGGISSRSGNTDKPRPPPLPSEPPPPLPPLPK
CDK9/cyclin T1, sequence (P50750 whole entry, the tested form may be a part): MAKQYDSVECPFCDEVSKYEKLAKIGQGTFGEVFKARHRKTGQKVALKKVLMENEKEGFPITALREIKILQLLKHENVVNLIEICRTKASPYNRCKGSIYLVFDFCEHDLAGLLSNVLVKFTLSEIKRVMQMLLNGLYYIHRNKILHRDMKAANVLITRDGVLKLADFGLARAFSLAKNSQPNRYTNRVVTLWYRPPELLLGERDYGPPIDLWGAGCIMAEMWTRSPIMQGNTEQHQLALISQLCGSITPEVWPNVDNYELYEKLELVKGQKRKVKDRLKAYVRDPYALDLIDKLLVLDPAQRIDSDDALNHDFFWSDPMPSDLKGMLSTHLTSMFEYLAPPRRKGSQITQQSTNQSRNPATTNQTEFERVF

Structure (SMILES)	Ki
COc1cccc(Nc2ncc3c(n2)CCCC3)c1	> 5 µM
O=[N+]([O-])c1cccc(Nc2ncc3c(n2)CCCC3)c1	> 5 µM
Cc1ccc(Nc2ncc3c(n2)CCCC3)cc1	> 5 µM
Cc1ccccc1Nc1ncc2c(n1)CCCC2	> 5 µM
CCc1cccc(Nc2ncc3c(n2)CCCC3)c1	> 5 µM

Target: Cyclin-dependent kinase 1/cyclin B1 (Homo sapiens, UniProt P06493)
Experiment: Inhibition of CDK1/CyclinB1 (unknown origin) using histone H1 (GGGPATPKKAKKL) as substrate incubated for 80 mins in presence of ATP by ADP-Glo kinase assay
Type: protein-complex assay
Settings: not given

Cyclin-dependent kinase 1/cyclin B1, sequence (P06493 whole entry): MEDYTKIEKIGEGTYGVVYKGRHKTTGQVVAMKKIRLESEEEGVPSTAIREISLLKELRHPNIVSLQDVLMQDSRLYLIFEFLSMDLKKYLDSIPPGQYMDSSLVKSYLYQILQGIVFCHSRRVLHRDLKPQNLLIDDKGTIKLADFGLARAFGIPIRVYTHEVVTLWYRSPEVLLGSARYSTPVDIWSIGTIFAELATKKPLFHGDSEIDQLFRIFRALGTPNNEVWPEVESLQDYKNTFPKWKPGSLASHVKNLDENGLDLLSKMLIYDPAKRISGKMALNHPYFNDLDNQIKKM
Cyclin-dependent kinase 1/cyclin B1, sequence (P14635 whole entry, further chain): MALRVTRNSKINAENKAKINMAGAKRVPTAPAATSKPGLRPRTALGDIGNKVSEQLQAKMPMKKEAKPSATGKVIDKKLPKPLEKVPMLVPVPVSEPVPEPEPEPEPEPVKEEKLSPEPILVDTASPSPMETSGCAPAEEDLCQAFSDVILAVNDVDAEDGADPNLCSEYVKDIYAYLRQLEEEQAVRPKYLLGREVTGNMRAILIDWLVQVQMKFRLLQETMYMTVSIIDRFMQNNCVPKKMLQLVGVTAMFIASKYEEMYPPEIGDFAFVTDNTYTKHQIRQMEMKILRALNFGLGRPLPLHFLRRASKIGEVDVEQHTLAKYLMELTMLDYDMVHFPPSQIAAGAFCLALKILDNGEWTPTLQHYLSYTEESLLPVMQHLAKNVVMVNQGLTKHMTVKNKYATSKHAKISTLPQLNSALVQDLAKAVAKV

Structure (SMILES)	Ki
COc1cccc(Nc2ncc3c(n2)CCCC3)c1	> 5 µM
O=[N+]([O-])c1cccc(Nc2ncc3c(n2)CCCC3)c1	> 5 µM
Cc1ccc(Nc2ncc3c(n2)CCCC3)cc1	> 5 µM
Cc1ccccc1Nc1ncc2c(n1)CCCC2	> 5 µM
CCc1cccc(Nc2ncc3c(n2)CCCC3)c1	> 5 µM

Target: CDK7/Cyclin H/MNAT1 (Homo sapiens, UniProt P50613)
Experiment: Inhibition of CDK7/cyclinH/MAT1 (unknown origin) using RBER-IRStide as substrate incubated for 120 mins in presence of ATP by ADP-Glo kinase assay
Type: protein-complex assay
Settings: not given

Structure (SMILES)	Ki
COc1cccc(Nc2ncc3c(n2)CCCC3)c1	> 5 µM
O=[N+]([O-])c1cccc(Nc2ncc3c(n2)CCCC3)c1	> 5 µM
Cc1ccc(Nc2ncc3c(n2)CCCC3)cc1	> 5 µM
Cc1ccccc1Nc1ncc2c(n1)CCCC2	> 5 µM
CCc1cccc(Nc2ncc3c(n2)CCCC3)c1	> 5 µM

Target: T1, Cyclin-dependent kinase 5/CDK5 activator 1 (Homo sapiens, UniProt Q00535+Q15078)
Experiment: (§1) Inhibition of recombinant full length N-terminal GST tagged human CDK5/p25 expressed in baculovirus infected sf9 cells using histone H1 as substrate measured after 60 mins in presence of ATP by ADP-Glo kinase assay
Type: cell-based
Settings: sf9
Target sequence in this assay (Q00535 whole entry): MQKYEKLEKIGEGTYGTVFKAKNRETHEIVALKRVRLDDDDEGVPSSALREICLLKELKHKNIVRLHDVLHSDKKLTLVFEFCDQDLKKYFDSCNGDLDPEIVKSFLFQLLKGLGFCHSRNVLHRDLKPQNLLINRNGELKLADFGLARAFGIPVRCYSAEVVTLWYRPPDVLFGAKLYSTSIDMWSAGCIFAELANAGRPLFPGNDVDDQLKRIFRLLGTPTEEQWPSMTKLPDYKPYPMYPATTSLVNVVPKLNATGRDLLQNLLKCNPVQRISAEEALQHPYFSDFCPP
Target sequence in this assay (Q15078 whole entry): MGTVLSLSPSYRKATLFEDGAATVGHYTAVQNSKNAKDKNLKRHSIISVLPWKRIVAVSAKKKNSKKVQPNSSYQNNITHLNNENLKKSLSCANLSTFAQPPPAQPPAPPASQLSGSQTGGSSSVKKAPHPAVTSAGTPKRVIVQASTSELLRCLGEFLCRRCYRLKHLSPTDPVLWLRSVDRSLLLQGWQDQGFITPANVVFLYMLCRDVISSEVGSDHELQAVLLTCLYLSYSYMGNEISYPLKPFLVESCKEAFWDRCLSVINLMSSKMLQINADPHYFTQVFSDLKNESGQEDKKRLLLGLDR

Structure (SMILES)	Ki
CC1(C)CC(=O)c2cnc(NC(=O)c3ccc(F)cc3)nc2C1	Not Active

Target: Cyclin-dependent kinase 5/CDK5 activator 1 (Homo sapiens, UniProt Q00535)
Experiment: as §1
Type: cell-based
Settings: not given

Cyclin-dependent kinase 5/CDK5 activator 1 (Homo sapiens, UniProt Q00535), sequence (Q00535 whole entry): as the sequence (Q00535 whole entry) above
Cyclin-dependent kinase 5/CDK5 activator 1 (Homo sapiens, UniProt Q00535), sequence (Q15078 whole entry, further chain): as the sequence (Q15078 whole entry) above

Structure (SMILES)	Ki	IC50
COc1cccc(Nc2ncc3c(n2)CCCC3)c1	1.01 µM	–
O=[N+]([O-])c1cccc(Nc2ncc3c(n2)CCCC3)c1	1.26 µM	–
Cc1ccc(Nc2ncc3c(n2)CCCC3)cc1	1.44 µM	–
Cc1ccccc1Nc1ncc2c(n1)CCCC2	0.99 µM	–
c1ccc(Nc2ncc3c(n2)CCCC3)cc1	0.88 µM	1.76 µM
COc1ccc(Nc2ncc3c(n2)CCC3)cc1	1.72 µM	–
CCc1cccc(Nc2ncc3c(n2)CCCC3)c1	1.23 µM	–
O=C(Nc1cccc(CN2CCCC2)c1)c1n[nH]c2ccccc12	2.03 µM	–

Target: T1, Cyclin-dependent kinase 5/CDK5 activator 1
Experiment: Inhibition of recombinant full length N-terminal GST tagged human CDK5/p25 expressed in baculovirus infected sf9 cells using histone H1 as substrate at 10 uM measured after 60 mins in presence of ATP by ADP-Glo kinase assay relative to control
Settings: not given
Target sequence in this assay (Q00535 whole entry): as the sequence (Q00535 whole entry) above
Target sequence in this assay (Q15078 99-307 partner limits assumed): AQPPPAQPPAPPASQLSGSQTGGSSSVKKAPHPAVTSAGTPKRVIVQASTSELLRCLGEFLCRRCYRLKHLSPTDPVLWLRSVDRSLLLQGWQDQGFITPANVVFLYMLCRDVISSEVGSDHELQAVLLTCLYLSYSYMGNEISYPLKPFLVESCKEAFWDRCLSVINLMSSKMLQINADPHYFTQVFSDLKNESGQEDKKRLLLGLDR

Structure (SMILES)	inhibition
COc1cccc(Nc2ncc3c(n2)CCCC3)c1	85%
COc1cc(Cl)ccc1Nc1ncc2c(n1)CCCC2	45%
O=[N+]([O-])c1cccc(Nc2ncc3c(n2)CCCC3)c1	83%
COc1ccccc1Nc1ncc2c(n1)CCCC2	22%
COc1ccc(Nc2ncc3c(n2)CCCC3)c(OC)c1F	21%
FC(F)(F)c1ccccc1Nc1ncc2c(n1)CCCC2	10%
FC(F)(F)Oc1ccccc1Nc1ncc2c(n1)CCCC2	9%
CCOc1ccccc1Nc1ncc2c(n1)CCCC2	4%
Cc1ccc(Nc2ncc3c(n2)CCCC3)cc1	77%
Cc1ccccc1Nc1ncc2c(n1)CCCC2	82%
Cc1c(Nc2ncc3c(n2)CCCC3)cccc1NS(C)(=O)=O	63%
FC(F)(F)c1cccc(Nc2ncc3c(n2)CCCC3)c1	5%
COc1ccc(Nc2ncc3c(n2)CCCC3)cc1	1%
CCc1cccc(Nc2ncc3c(n2)CCCC3)c1	78%
FC(F)(F)c1ccc(Nc2ncc3c(n2)CCCC3)cc1	6%

Target: Cyclin-dependent kinase 2/cyclin E1 (Homo sapiens, UniProt P24941)
Experiment: Inhibition of CDK2/Cyclin E (unknown origin) incubated for 30 to 120 mins in presence of ATP by ADP-Glo kinase assay
Type: protein-complex assay
Settings: not given

Structure (SMILES)	Ki
COc1cccc(Nc2ncc3c(n2)CCCC3)c1	> 5 µM
O=[N+]([O-])c1cccc(Nc2ncc3c(n2)CCCC3)c1	> 5 µM
Cc1ccc(Nc2ncc3c(n2)CCCC3)cc1	> 5 µM
Cc1ccccc1Nc1ncc2c(n1)CCCC2	> 5 µM
CCc1cccc(Nc2ncc3c(n2)CCCC3)c1	> 5 µM

Target: CDK2/Cyclin A2 (Homo sapiens, UniProt P24941)
Experiment: Inhibition of recombinant full length N-terminal GST tagged human CDK2/CyclinA expressed in baculovirus infected sf9 cells using histone H1 as substrate measured after 30 mins in presence of ATP by ADP-Glo kinase assay
Settings: not given
Summary of the method: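 CDK2/cyclin A kinase inhibition; Ki values from the average of at least two experiments.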

Structure (SMILES)	Ki
COc1cccc(Nc2ncc3c(n2)CCCC3)c1	1.11 µM
O=[N+]([O-])c1cccc(Nc2ncc3c(n2)CCCC3)c1	1.1 µM
Cc1ccc(Nc2ncc3c(n2)CCCC3)cc1	4.54 µM
Cc1ccccc1Nc1ncc2c(n1)CCCC2	4.12 µM
CCc1cccc(Nc2ncc3c(n2)CCCC3)c1	> 5 µM

Target: CDK6/cyclin D3 (Homo sapiens, UniProt Q00534)
Experiment: Inhibition of human recombinant N-terminal GST-tagged CDK6 (M1-A326 residues) and His6 tagged Cyclin D3 (M1-L292 residues) expressed in sf9 cells using histone H1 (GGGPATPKKAKKL) as substrate incubated for 60 mins in presence of ATP by ADP-Glo kinase assay
Settings: not given

CDK6/cyclin D3, sequence (P30281 whole entry, the tested form may be a part): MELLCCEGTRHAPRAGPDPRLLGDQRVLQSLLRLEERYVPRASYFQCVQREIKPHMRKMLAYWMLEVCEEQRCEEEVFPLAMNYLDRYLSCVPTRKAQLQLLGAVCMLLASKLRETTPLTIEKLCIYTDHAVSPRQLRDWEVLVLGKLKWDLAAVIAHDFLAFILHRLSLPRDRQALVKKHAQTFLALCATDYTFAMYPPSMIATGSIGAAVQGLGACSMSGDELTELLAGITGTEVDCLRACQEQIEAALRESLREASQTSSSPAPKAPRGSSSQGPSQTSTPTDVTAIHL
CDK6/cyclin D3, sequence (Q00534 whole entry, the tested form may be a part): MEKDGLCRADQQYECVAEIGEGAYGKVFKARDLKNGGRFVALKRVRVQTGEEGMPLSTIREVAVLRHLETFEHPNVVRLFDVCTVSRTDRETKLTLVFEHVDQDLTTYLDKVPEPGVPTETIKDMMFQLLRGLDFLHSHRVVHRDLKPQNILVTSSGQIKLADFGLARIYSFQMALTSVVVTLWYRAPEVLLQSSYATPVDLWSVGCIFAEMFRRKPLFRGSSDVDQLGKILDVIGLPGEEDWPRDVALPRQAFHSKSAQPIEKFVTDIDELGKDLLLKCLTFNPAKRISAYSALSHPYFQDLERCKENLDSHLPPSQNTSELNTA

Structure (SMILES)	Ki
COc1cccc(Nc2ncc3c(n2)CCCC3)c1	> 5 µM
O=[N+]([O-])c1cccc(Nc2ncc3c(n2)CCCC3)c1	> 5 µM
Cc1ccc(Nc2ncc3c(n2)CCCC3)cc1	> 5 µM
Cc1ccccc1Nc1ncc2c(n1)CCCC2	> 5 µM
CCc1cccc(Nc2ncc3c(n2)CCCC3)c1	> 5 µM

Tested on: MV4-11
Experiment: Antiproliferative activity against human MV4-11 cells assessed as growth inhibition measured after 72 hrs by resazurin assay
Type: functional
Settings: MV4-11, 72 h
Summary of the method: (§2)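 Leukemia cells exposed to compound for 72 h; viability read by resazurin reduction. GI50 (concentration giving 50% inhibition of proliferation) reported as mean ± SD of three independent experiments.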

Structure (SMILES)	GI50
COc1cccc(Nc2ncc3c(n2)CCCC3)c1	2.28 µM
O=[N+]([O-])c1cccc(Nc2ncc3c(n2)CCCC3)c1	3.5 µM
Cc1ccc(Nc2ncc3c(n2)CCCC3)cc1	6 µM
Cc1ccccc1Nc1ncc2c(n1)CCCC2	> 10 µM
c1ccc(Nc2ncc3c(n2)CCCC3)cc1	9.83 µM
COc1ccc(Nc2ncc3c(n2)CCC3)cc1	0.84 µM
CCc1cccc(Nc2ncc3c(n2)CCCC3)c1	2.6 µM
O=C(Nc1cccc(CN2CCCC2)c1)c1n[nH]c2ccccc12	8.62 µM

Target: CDK2/Cyclin A2 (Homo sapiens) (UniProt P24941+P20248)
Experiment: Inhibition of recombinant full length N-terminal GST tagged human CDK2/CyclinA expressed in baculovirus infected sf9 cells using histone H1 as substrate at 10 uM measured after 30 mins in presence of ATP by ADP-Glo kinase assay relative to control
Settings: not given

Structure (SMILES)	inhibition
COc1cccc(Nc2ncc3c(n2)CCCC3)c1	93%
COc1cc(Cl)ccc1Nc1ncc2c(n1)CCCC2	inactive
O=[N+]([O-])c1cccc(Nc2ncc3c(n2)CCCC3)c1	87%
COc1ccccc1Nc1ncc2c(n1)CCCC2	2%
COc1ccc(Nc2ncc3c(n2)CCCC3)c(OC)c1F	7%
FC(F)(F)c1ccccc1Nc1ncc2c(n1)CCCC2	8%
FC(F)(F)Oc1ccccc1Nc1ncc2c(n1)CCCC2	inactive
CCOc1ccccc1Nc1ncc2c(n1)CCCC2	2%
Cc1ccc(Nc2ncc3c(n2)CCCC3)cc1	58%
Cc1ccccc1Nc1ncc2c(n1)CCCC2	54%
FC(F)(F)c1cccc(Nc2ncc3c(n2)CCCC3)c1	7%
COc1ccc(Nc2ncc3c(n2)CCCC3)cc1	3%
CCc1cccc(Nc2ncc3c(n2)CCCC3)c1	39%
FC(F)(F)c1ccc(Nc2ncc3c(n2)CCCC3)cc1	7%

Target: Cyclin-dependent kinase 4/cyclin D1 (Homo sapiens, UniProt P11802)
Experiment: Inhibition of human recombinant N-terminal GST-tagged CDK4 (S4-E303 residues)/Cyclin D1 (Q4-I295 residues) expressed in sf9 cells using RB-CTF as substrate incubated for 90 mins in presence of ATP by ADP-Glo kinase assay
Settings: not given

Cyclin-dependent kinase 4/cyclin D1, sequence (P11802 whole entry, the tested form may be a part): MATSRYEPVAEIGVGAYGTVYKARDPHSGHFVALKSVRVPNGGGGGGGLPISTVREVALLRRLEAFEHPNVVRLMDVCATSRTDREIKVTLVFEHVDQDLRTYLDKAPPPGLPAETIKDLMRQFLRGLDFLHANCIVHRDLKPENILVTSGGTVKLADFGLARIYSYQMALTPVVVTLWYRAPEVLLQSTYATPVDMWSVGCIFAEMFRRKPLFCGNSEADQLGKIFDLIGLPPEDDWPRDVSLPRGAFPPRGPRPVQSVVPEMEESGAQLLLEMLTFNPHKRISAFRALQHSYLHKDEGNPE
Cyclin-dependent kinase 4/cyclin D1, sequence (P24385 whole entry, further chain, the tested form may be a part): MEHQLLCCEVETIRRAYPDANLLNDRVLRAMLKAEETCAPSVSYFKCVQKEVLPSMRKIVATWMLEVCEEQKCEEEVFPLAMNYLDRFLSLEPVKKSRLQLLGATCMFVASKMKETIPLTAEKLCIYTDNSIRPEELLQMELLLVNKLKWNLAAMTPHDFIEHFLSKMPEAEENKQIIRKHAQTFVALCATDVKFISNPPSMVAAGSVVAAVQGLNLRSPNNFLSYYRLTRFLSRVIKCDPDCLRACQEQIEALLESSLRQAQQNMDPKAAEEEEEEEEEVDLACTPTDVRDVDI

Structure (SMILES)	Ki
COc1cccc(Nc2ncc3c(n2)CCCC3)c1	> 5 µM
O=[N+]([O-])c1cccc(Nc2ncc3c(n2)CCCC3)c1	> 5 µM
Cc1ccc(Nc2ncc3c(n2)CCCC3)cc1	> 5 µM
Cc1ccccc1Nc1ncc2c(n1)CCCC2	> 5 µM
CCc1cccc(Nc2ncc3c(n2)CCCC3)c1	> 5 µM

Tested on: MOLM-13
Experiment: Antiproliferative activity against human MOLM13 cells assessed as growth inhibition measured after 72 hrs by resazurin assay
Type: functional
Settings: MOLM-13, 72 h
Summary of the method: as §2

Structure (SMILES)	GI50
c1ccc(Nc2ncc3c(n2)CCCC3)cc1	5.63 µM
COc1ccc(Nc2ncc3c(n2)CCC3)cc1	1.1 µM
O=C(Nc1cccc(CN2CCCC2)c1)c1n[nH]c2ccccc12	3.83 µM
